According to article PMC3143253 (Journal of molecular biology, 2011):
Entries after “also recorded” stand apart in the source; their conditions may differ. One block for each compound: values may come before it. No end group written: not given here. *: point of attachment. X1 = CN(C)c1ccc2c(-c3ccc(N4C(=O)CC(*)C4=O)cc3C(=O)[O-])c3ccc(N(C)C)cc3[o+]c2c1

Columns and labels:
[1] = cited from earlier work
[2] = test system: 15N-labeled Ca^2+-loaded CaM; assay: 1H,15N-HSQC NMR titration of 15N-labeled CaM; type: binding; settings: Ca^2+-CaM, 310 K
[3] = biological target: CaM (I-CaM, IAEDANS-labeled CaM-K75C) (Homo sapiens, UniProt P0DP23, K76C); assay: I-CaM fluorescence titration of water-soluble peptides; type: binding; settings: 0.1 mM CaCl2 versus 0.3 mM EDTA
[4] = biological target: T1, CaM (Homo sapiens, UniProt P0DP23); assay: Isothermal titration calorimetry; type: binding; settings: 10 mM MOPS, 2 mM CaCl2, 100 mM NaCl, pH 7.4, 30 °C
[5] = test system: D/A-CaM (donor/acceptor-labeled CaM); assay: FRET measurements using D/A-CaM; type: binding; settings: compared with CaMKII-derived peptide; calcium-containing buffer, pH 7.4
[6] = Solubility; type: physicochemical
[7] = biological target: T1, CaM; assay: CaM titration to TMR-CLS liposomes, TMR fluorescence; type: binding; settings: pH 7.4; for association with CaM in 15% POPS liposomes: 15% POPS / 85% POPC liposomes, absence and presence of calcium
[8] = Collisional fluorescence; type: binding; settings: pH 7.4
[9] = biological target: I-CaM (Homo sapiens, UniProt P0DP23, K76C); assay: I-CaM titration to CLS liposomes, Trp315 to IAEDANS energy transfer; type: binding
In short: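 Unlabelled CLS (30 nM) in liposomes was titrated with IAEDANS-labelled cysteine-mutant CaM. Its concentration came from IAEDANS absorbance. Buffer was 10 mM MOPS, 100 mM NaCl, pH 7.4, with 0.3 mM EDTA or 1 mM CaCl2, at 20 °C. Excitation was 295 nm, and Trp quenching was read at 333 nm. Spectra were averaged over 3 scans and corrected with empty liposomes. Kd came from a hyperbolic fit.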

[10] = biological target: T1, CaM; assay: Overall affinity of CaM for L-selectin cytoplasmic domain; type: binding; settings: phosphatidylserine content mimics that in the inner leaflet of the cell plasma membrane
[11] = Far-UV CD spectroscopy in liposomes; type: physicochemical; settings: 1 mM MOPS, pH 7.4, 20 °C
In short: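 CLS reconstituted into large unilamellar vesicles (extruded, 400-nm filter) at about 10 μM in 1 mM MOPS, pH 7.4. Far-UV spectra (190–260 nm) were taken in a 0.1-cm cuvette at 20 °C with 0.2 nm steps and 10 scans each, corrected against empty liposomes. CLS content was measured by Trp emission after dissolving in 2% SDS, against a standard curve.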

Compound: NCCCCCCNS(=O)(=O)c1cccc2c(Cl)cccc12 [W-7]
membrane binding and surface potential [1]: directly bind to membrane and alter the electrostatic surface potential

N (stoichiometry of binding) ([4]; ARR18 316 μM in 10 μl increments into 27.6 μM CaM, one-site model): 0.92±0.05 | ΔH (enthalpy change per mole of ligand) ([4]; ARR18 316 μM into 27.6 μM CaM, one-site model): -0.77 ± 0.07 kcal/mol | ΔS (entropy change) ([4]; derived from Ka and ΔH): 21.7 cal/mol·K
Compound: ARRLKKGKKSKRSMNDPY [ARR18]
CaM lobes bound ([2]; 10 mM MOPS, 100 mM NaCl, 5 mM CaCl2, pH 6.3): binds to both the N- and C-lobes of Ca^2+-CaM | nature of the binary complex ([2]; saturating concentrations of ARR18, pH 6.3): dynamic and exist as an ensemble of interconverting conformers | effect of calcium on association with CaM [3]: calcium does not influence the association of CaM with ARR18 | conformation of bound CaM [5]: much more extended conformation | solubility in water / aqueous solutions [6]: soluble in water up to millimolar concentration

Compound: KLDKSFSMIKEGDYNPLFIPVAVMVTAFSGLAFIIWLARRLKKGKKSKRC(X1)MNDPY [TMR-CLS]
association with CaM in 15% POPS liposomes [7]: does not bind | change in TMR fluorescence emission on addition of CaM ([7]; 15% POPS liposomes, up to 10 μM CaM, 10 mM MOPS, 100 mM NaCl, 1 mM EDTA or 0.1 mM CaCl2): little change in TMR fluorescence emission | effect of NaNO3 on TMR fluorescence (15% POPS versus POPC liposomes) ([8]; 150 mM NaI, increasing NaNO3, 10 mM MOPS, ex 542 nm, em 575 nm): quenched more significantly in 15% POPS liposomes compared to POPC liposomes

association with CaM in 15% POPS liposomes [7]: does not associate | effect of calcium on interaction with CaM ([9]; CLS in POPC liposomes, CaCl2 versus EDTA): independent of calcium ion | solubility in water / aqueous solutions [6]: not soluble in aqueous solutions
Compound: KLDKSFSMIKEGDYNPLFIPVAVMVTAFSGLAFIIWLARRLKKGKKSKRSMNDPY [CLS]
quenching of Trp315 fluorescence by I-CaM ([9]; unlabeled CLS in 15% POPS liposomes, pH 7.4): did not produce a significant quenching of Trp315 fluorescence | interaction with CaM (summary) [10]: undetectable; also recorded: fails to bind | secondary structure by CD ([11]; POPC and 15% POPS liposomes, minima at 208 and 222 nm): characteristic of the α-helical secondary structure | α-helical content in 15% POPS versus POPC liposome ([11]; ellipticity at 222 nm): less α-helical secondary structure in the 15% POPS liposome than in the POPC liposome | location of cytoplasmic domain relative to membrane surface ([8]; POPC liposomes with 0–15% POPS, 20 °C): located closer to the surface of membranes that have higher concentrations of negatively charged lipids
